Hits are enriched below; roughly 3.8% of the tested compounds scored in any of these assays.
KCNQ1 inh = blocks the human KCNQ1 potassium channel. P51787. CHO-K1 KCNQ1, FluxOR thallium flux fluorescence; active compounds read high. B-score at 10 µM. 310,000 compounds, 1.3% hits;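 active = compounds whose thallium flux B-score, printed positive for inhibition, exceeds three library SD while starting fluorescence stays within three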;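 note: channel opened by potassium depolarization with thallium stimulus after 20 min compound exposure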
KCNK9 inh = blocks the human KCNK9 two-pore domain potassium channel. Q9NPC2. HEK293 KCNK9, FluxOR thallium flux fluorescence; active compounds read low. B-score at 10 µM. 310,000 compounds, 1.2% hits. AID 488922;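 active = ratio B-score over 3 SD below the library mean, with starting fluorescence within 5 SD of its mean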;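 note: negative B-score means less thallium flux so channel inhibition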
KCNQ1 pot = potentiators or activators of human KCNQ1 potassium channel; P51787; CHO-K1 KCNQ1, thallium flux FluxOR fluorescence; active compounds read high; B-score at 10 µM; 310,000 compounds, 0.35% hits; AID 2648;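 active = fluorescence ratio B-score, a plate-corrected score, at least three library SD, with initial intensity B-score within 5 SD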
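Medium – assay buffer, equal DMSO in all wells · Material – CHO-K1 cell line with stable KCNQ1 potassium channel expression · Signal – kinetic FluxOR thallium fluorescence, 10-s 1-Hz baseline, 110-s post-stimulus read · Compound – single concentration per compound, DMSO matched to controls · Schedule – 37 °C overnight plating, 90-min dark dye load, 20-min compound pretreatment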
Kir21 block = Kir2.1 (mouse) channel inhibition. B-score at 10 µM. P35561. 310,000 compounds, 0.85% hits. HEK293-Kir2.1, FluxOR thallium flux fluorescence; active compounds read low;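 active = fluorescence ratio B-score at or below minus 3 SD of library scores, with starting-brightness B-score within 2 SD, cut at about -4.2 in these data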;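 note: channel flux triggered by added potassium and thallium sulfate stimulus; B-score of peak minus minimum fluorescence over baseline after thallium stimulus; more negative B-score means stronger Kir2.1 block with less thallium influx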
hERG protect = shields human hERG channel from block by proarrhythmic agents. 310,000 compounds, 0.51% hits. CHO-hERG, FluxOR thallium flux, dofetilide IC70 present. Q12809. activation (rescue from dofetilide block), less the hit threshold, % at 10 µM;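 active = activation above the mean of controls blocked by dofetilide plus 5 SD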;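 note: thallium influx through hERG after potassium depolarization seen as dye fluorescence rise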
KCNK3 block = human KCNK3 channel inhibition, primary screen | O14649 | CHO-KCNK3 thallium flux, FluxOR fluorescence; active compounds read low | B-score at 10 µM | 340,000 compounds, 0.84% hits | AID 602410;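 active = B-score under library mean minus 4 SD, starting fluorescence ratio at most library mean plus 5 SD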;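 note: more negative B-score means stronger inhibition of thallium flux through KCNK3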
Target sequence (O14649 whole entry, looked up): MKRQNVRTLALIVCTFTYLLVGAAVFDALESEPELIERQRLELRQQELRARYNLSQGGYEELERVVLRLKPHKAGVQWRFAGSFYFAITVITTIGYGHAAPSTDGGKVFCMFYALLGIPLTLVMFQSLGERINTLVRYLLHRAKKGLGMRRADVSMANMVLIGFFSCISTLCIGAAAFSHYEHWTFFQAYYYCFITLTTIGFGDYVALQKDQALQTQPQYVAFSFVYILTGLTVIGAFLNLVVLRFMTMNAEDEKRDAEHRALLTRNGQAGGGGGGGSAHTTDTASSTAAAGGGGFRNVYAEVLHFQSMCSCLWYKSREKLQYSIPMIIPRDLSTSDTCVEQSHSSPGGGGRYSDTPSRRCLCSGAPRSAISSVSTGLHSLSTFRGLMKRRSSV
* marks the source's active call; other numbers are inactive results; i = inactive; . = not tested or not shown.

SMILES	KCNQ1 inh	KCNK9 inh	KCNQ1 pot	Kir21 block	hERG protect	KCNK3 block
C=CCNCC(=O)Nc1ccccc1SCC(=O)Nc1ccsc1C(=O)OC	i	i	i	-2.3	-9	i
Cc1ccc2c(c1)C1(C(=O)N2)N2CCCC2C(C(=O)c2ccc3ccccc3c2)C12C(=O)Nc1ccccc12 (stereo not drawn)	.	.	.	.	.	i
CCCCNC(=O)C(=O)N/N=C/c1ccc(OCc2ccccc2)cc1	i	i	i	-0.01	0	i
CN1CCN(S(=O)(=O)c2cccc(C(=O)Nc3nc(-c4ccccc4)cs3)c2)CC1	i	i	i	-0.2	-18	i
O=C(O)c1ccc(NC(=O)c2ccccc2NC(=O)c2cccc(F)c2)cc1	i	i	i	0.66	-3	i
C=CC[C@H]1CC(C)=C[C@H](CC=C)N1C(=O)c1cc(COc2ccccc2SC)on1	8*	i	i	-1.6	-13	i
NC(=O)c1ccc(NC(=O)COC(=O)C2CCN(S(=O)(=O)c3cccs3)CC2)cc1	.	.	.	.	.	i
COc1cccc(NC(=O)C(c2ccccc2)N2CCCCC2)c1 (stereo not drawn)	i	i	i	-1.4	-10	i
O=C(/C=C/Nc1ccc(Br)cn1)c1cccc(OC(F)F)c1	.	.	.	.	.	i
CN(C)c1ccc(/C=C/c2nc3ccccc3c(=O)n2CCO)cc1	6*	i	i	-2.2	-18	i
CCOc1ccc(CCNC(=O)c2cc(-c3ccccc3)c(N3CCOCC3)s2)cc1	i	i	i	-1.1	-5	i
O=C([O-])c1ccccc1-[n+]1c(-c2ccccc2)cc(-c2ccccc2)cc1-c1ccccc1	i	i	i	-4.6*	-14	i
COc1ccc(NC(=O)Nc2cccc3c2O[C@H](CN(C)S(C)(=O)=O)[C@@H](C)CN([C@H](C)CO)C3=O)cc1	.	.	.	.	.	i
O=C(NC(=S)Nc1nc2ccccc2s1)c1cccs1	i	i	54*	0.84	52*	i
CC1CCN(CC(=O)Nc2ccc(S(=O)(=O)N3C(C)CCCC3C)cc2)CC1 (stereo not drawn)	i	i	i	-0.75	-6	i
CCn1nc(C)c(/C=N/NC(=S)Nc2ccc(Cl)cc2Cl)c1C	i	i	i	2.7	4.8*	i
COc1ccc(C)cc1S(=O)(=O)NCc1cccs1	i	i	i	-1.2	-4	i
CCn1c(C)nc2cc(-c3nnc(-c4c(-c5ccccc5)noc4C)o3)ccc21	i	i	i	0.12	34*	i
COc1cc([N+](=O)[O-])ccc1NC(=O)CSc1nnc(C)c(C)n1	i	i	i	-1.5	-10	i
CN(C)CCCN(C(=O)c1ccc2c(c1)OCCO2)c1nc2ccc(Cl)cc2s1	i	i	i	-9.9*	-19	i
COc1cc(/C=N/N=C(N)N)ccc1OCc1ccccc1Cl	10*	i	i	-16*	-30	i
CC(Nc1ncnc2ccccc12)c1ccccc1 (stereo not drawn)	6*	i	i	0.63	-18	i
COc1ccc(NC2CCCN(C(=O)C3(C)CCCCC3)C2)cc1OC (stereo not drawn)	i	i	i	-0.3	-5	i
CCN(CC)CCn1c(=N)n(CC(O)COc2cccc(C)c2)c2ccccc21 (stereo not drawn)	i	i	i	-7.9*	-20	i
CC(C)N1C(=O)CCC1C(=O)NC1CCCC1 (stereo not drawn)	i	i	i	-1.5	-6	i
SMILES	KCNQ1 inh	KCNK9 inh	KCNQ1 pot	Kir21 block	hERG protect	KCNK3 block
CSc1ccccc1NC(=O)CN(C)Cc1cccc(Cl)c1	i	-7.2*	i	-1.6	-21	i
CC(C)(C)C(=O)/C=c1\[nH]c(=O)/c(=C\c2ccc(F)cc2)s1	i	-8*	i	0.02	-11	i
Cc1ccccc1C(=O)Nc1ccnn1C1CCN(C(=O)c2cnsn2)CC1	i	i	i	-0.37	-5	i
Cn1c(-c2c(N)n(C3CCCC3)c3nc4ccccc4nc23)nc2ccccc21	i	i	i	2.9	-14	-11*
C=CCN1C(=O)S/C(=C/c2ccsc2)C1=O	i	i	i	-1.3	-1	i
O=C(N/N=C/c1coc2ccccc2c1=O)c1cc(Br)c(O)c(Br)c1	8*	i	i	0.01	-30	i
CC(=O)C1=C(C)NC(SCc2cccc3ccccc23)=C(C#N)C1c1ccco1 (stereo not drawn)	i	i	i	0.9	-15	i
Cc1ccc(C)c(C(=O)OCC(=O)Nc2cccc(S(=O)(=O)N3CCCCC3)c2)c1	.	.	.	.	.	-9.6*
CN1CC=C2C(C#N)=C(N)C(C#N)(C#N)C(c3ccsc3)C2C1 (stereo not drawn)	i	i	i	-0.22	-10	i
CCCn1c2c(c(O)c(C(=O)Nc3nccs3)c1=O)CCCC2	i	-6.6*	i	0.18	-3	i
CCOC(=O)N1CCN(c2nc(N(c3ccccc3)c3ccccc3)nc(-n3ccnc3)n2)CC1	8*	i	i	-0.67	-13	.
O=C1CC(c2ccccc2)c2cccc(F)c21 (stereo not drawn)	i	i	i	-0.98	-8	i
CCCC1=C(C(=O)OCC)C(c2cccs2)C(C#N)=C(N)O1 (stereo not drawn)	i	i	i	-1.9	-12	i
C=CCSC1=N/C(=C\c2ccc(C(=O)O)cc2)C(=O)S1	i	i	i	-0.34	-11	i
Cc1ccccc1CSCC(=O)Nc1ccccc1-c1ccccc1	i	i	i	-6.9*	-3	i
CC(C)OC(=O)c1c2nc3ccccc3nc2n2c1[nH]c(=O)c1ccccc12	i	i	81*	-0.06	43*	.
CC(C)Oc1ccc(C(=O)Nc2ccc(S(=O)(=O)N3CCN(C)CC3)cc2)cc1	i	-7.3*	i	-0.11	-11	i
CC1CN(Cc2ccccc2)C(=O)N(c2ccccc2)C1=O (stereo not drawn)	.	.	.	.	.	i
O=C(NNC(=O)c1ccncc1)Nc1ccc([N+](=O)[O-])cc1	7*	i	i	0.46	-3	i
COc1ccc(NC(C)=O)cc1S(=O)(=O)NC1CCSc2ccccc21 (stereo not drawn)	i	i	i	0.89	-7	i
CSc1ccc(CN2CCC(n3nccc3NC(=O)c3ccccc3C)CC2)cc1	i	i	i	-1.1	-15	i

Screening data (PubChem)
